These results are taken from ChEMBL document CHEMBL2390931, “Synthesis and antifungal activity of some s-mercaptotriazolobenzothiazolyl amino acid derivatives” (2013).

As usually defined, the MIC is the lowest concentration that inhibits growth of the organism. In general, MFC refers to the smallest concentration meeting the test's criterion for killing the fungus.

What all share (assay type): functional
Experiment [1] concerns Aspergillus flavus. The experiment is described as follows: Antifungal activity against Aspergillus flavus at 100 ppm. A digest of the protocol: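 Clinical isolate of A. flavus (mold) tested by agar diffusion, well technique, using a standardized spore suspension of 10⁴ CFU/mL. Compounds were dissolved in dimethylsulphoxide and diluted from a parent stock.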
Experiment [2] relates to Aspergillus flavus. The experiment is described as follows: Antifungal activity against Aspergillus flavus at 500 ppm. The conditions noted are these: for zone of inhibition at 500 ppm: read-out: DIZ. Summed up: (§1)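 Agar well diffusion against clinical isolates (A. flavus mold; C. albicans yeast); standardized spore suspension 10⁴ CFU/mL. Compounds dissolved in DMSO as a parent stock, diluted to test levels (100, 300, 500, 1000 ppm).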

Experiment [3] has as its system Aspergillus flavus. Put plainly: Antifungal activity against Aspergillus flavus at 300 ppm. Particulars: for zone of inhibition at 300 ppm: read-out: DIZ. A digest of the protocol: as §1
Experiment [4] deals with Candida albicans. The experiment is described as follows: Antifungal activity against Candida albicans at 500 ppm. Particulars: for zone of inhibition at 500 ppm: read-out: DIZ. A digest of the protocol: as §1
Experiment [5] relates to Aspergillus flavus. The experiment is described as follows: Antifungal activity against Aspergillus flavus at 1000 ppm. Particulars: read-out: DIZ. A digest of the protocol: as §1
For experiment [6], the system named is Candida albicans. The experiment is described as follows: Antifungal activity against Candida albicans by agar diffusion technique. A digest of the protocol: (§2)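 Clinical isolates (A. flavus mold; C. albicans yeast), spore suspension standardized at 10⁴ CFU/mL. DMSO stocks diluted to a concentration series. Approximate MIC by agar diffusion (well technique), taken as the concentration giving minimal inhibition around the well.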
Background: A growth-free zone around the sample is the usual read-out of agar diffusion tests.

For experiment [7], the system named is Aspergillus flavus. The experiment is described as follows: Antifungal activity against Aspergillus flavus up to 24 hrs. Summed up: (§3)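 MFC in tubes of standardized spore suspension (10⁴ CFU/mL) of clinical isolates, each dosed with compound at increasing concentrations starting from the MIC. Controls: solvent at its highest level, and fluconazole. CFU counted and viability checked at intervals over 0–24 h. MFC is the lowest concentration killing about 99% of viable CFU.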

Experiment [8] relates to Candida albicans. Put plainly: Antifungal activity against Candida albicans at 1000 ppm. The conditions noted are these: read-out: DIZ. Summed up: as §1
Experiment [9] concerns Aspergillus flavus. The experiment is described as follows: Antifungal activity against Aspergillus flavus by agar diffusion technique. A digest of the protocol: as §2
The subject of experiment [10] is Candida albicans. Put plainly: Antifungal activity against Candida albicans up to 24 hrs. Summed up:
as §3

Experiment [11] relates to Candida albicans. Put plainly: Antifungal activity against Candida albicans at 100 ppm. The conditions noted are these: for zone of inhibition at 100 ppm: read-out: DIZ. A digest of the protocol:
as §1

The subject of experiment [12] is Candida albicans. Put plainly: Antifungal activity against Candida albicans at 300 ppm. Particulars: for zone of inhibition at 300 ppm: read-out: DIZ. A digest of the protocol: as §1

Each structure is given as a SMILES string. Converted amounts (≈) assume the structure as drawn. The source made the active and inactive calls.

Consider `O=C(CCSc1nnc2sc3ccccc3n12)N(C(=O)NC1CCCCC1)C1CCCCC1`, for which the “diameter of the inhibition zone (DIZ)” value in the experiment on Aspergillus flavus [1], in the experiment with Aspergillus flavus [2], in the experiment with Aspergillus flavus [3] and in the experiment with Candida albicans [11] was “inactive” in each case. For the same compound, the zone of inhibition at 500 ppm in the experiment with Candida albicans [4] came to 10 mm. Moreover, the figures for the zone of inhibition at 1000 ppm in the experiment with Aspergillus flavus [5] and with Candida albicans [8] were < 10 mm and > 16 mm, respectively. Further, the minimal inhibitory concentration (MIC) with Candida albicans [6] is 300 µg/mL (≈ 618 µM); against Aspergillus flavus [9] it was 1000 µg/mL (≈ 2060 µM). In addition, the MFC entry in the experiment on Aspergillus flavus [7] and in the experiment on Candida albicans [10] was “inactive” each time. The zone of inhibition at 300 ppm in the experiment on Candida albicans [12] was < 10 mm.
For `COC(=O)[C@H](CCSC)NC(=O)CCSc1nnc2sc3ccccc3n12`, the “diameter of the inhibition zone (DIZ)” value in the experiment on Aspergillus flavus [1], in the experiment on Aspergillus flavus [2], with Aspergillus flavus [3], in the experiment with Candida albicans [11] and with Candida albicans [12] was “inactive” throughout. Also, in the experiment on Candida albicans [4], the zone of inhibition at 500 ppm was < 10 mm. In addition, the figures for the zone of inhibition at 1000 ppm in the experiment with Aspergillus flavus [5] and in the experiment on Candida albicans [8] were < 10 mm and 10 mm, respectively. Also, the minimal inhibitory concentration (MIC) amounted to 500 µg/mL (≈ 1180 µM) with Candida albicans [6] and 1000 µg/mL (≈ 2360 µM) against Aspergillus flavus [9]. The MFC result in the experiment on Aspergillus flavus [7] and in the experiment with Candida albicans [10] was “inactive” each time.
For `OC(Cn1cncn1)(Cn1cncn1)c1ccc(F)cc1F` [FLUCONAZOLE], the zone of inhibition at 100 ppm with Aspergillus flavus [1] (read-out: DIZ) and with Candida albicans [11] was < 10 mm in each case. Moreover, the zone of inhibition at 500 ppm in the experiment on Aspergillus flavus [2] and with Candida albicans [4] was > 16 mm throughout. Further, the zone of inhibition at 300 ppm in the experiment with Aspergillus flavus [3] and in the experiment with Candida albicans [12] was 10 mm in each case. Besides, the zone of inhibition at 1000 ppm in the experiment on Aspergillus flavus [5] and in the experiment on Candida albicans [8] was > 16 mm in each case. Besides, the MIC against Candida albicans [6] came to 100 µg/mL (≈ 327 µM). Moreover, the MFC amounted to 300 µg/mL (≈ 980 µM) against Aspergillus flavus [7], 100 µg/mL (≈ 327 µM) in the experiment with Aspergillus flavus [9] and 300 µg/mL (≈ 980 µM) in the experiment on Candida albicans [10].
As to `COC(=O)CCNC(=O)CSc1nnc2sc3ccccc3n12`, the “diameter of the inhibition zone (DIZ)” value with Aspergillus flavus [1], with Aspergillus flavus [2], with Aspergillus flavus [3], with Candida albicans [4], in the experiment on Candida albicans [11] and in the experiment with Candida albicans [12] was “inactive” each time. Also, the zone of inhibition at 1000 ppm in the experiment on Aspergillus flavus [5] and in the experiment on Candida albicans [8] was < 10 mm in each case. Also, in the experiment with Candida albicans [6], the MIC amounted to 1000 µg/mL (≈ 2850 µM). For the same compound, the MFC result in the experiment on Aspergillus flavus [7] and in the experiment on Candida albicans [10] was “inactive” each time. Moreover, the MIC result with Aspergillus flavus [9] is “inactive”.
For the compound `COC(=O)CNC(=O)CSc1nnc2sc3ccccc3n12`, the “diameter of the inhibition zone (DIZ)” value with Aspergillus flavus [1], in the experiment with Aspergillus flavus [2], with Aspergillus flavus [3], in the experiment on Candida albicans [11] and in the experiment on Candida albicans [12] was “inactive” in each case. For the same compound, the zone of inhibition at 500 ppm with Candida albicans [4] is < 10 mm. Also, the zone of inhibition at 1000 ppm is < 10 mm in the experiment on Aspergillus flavus [5] and 10 mm in the experiment with Candida albicans [8]. Besides, the minimum inhibitory concentration (MIC) in the experiment on Candida albicans [6] was 500 µg/mL (≈ 1490 µM); with Aspergillus flavus [9], 1000 µg/mL (≈ 2970 µM). Also, the MFC entry in the experiment with Aspergillus flavus [7] and with Candida albicans [10] was “inactive” each time.
`O=C(O)CCSc1nnc2sc3ccccc3n12`: the “diameter of the inhibition zone (DIZ)” value in the experiment with Aspergillus flavus [1], with Aspergillus flavus [3] and in the experiment on Candida albicans [11] was “inactive” in each case. Moreover, the zone of inhibition at 500 ppm was < 10 mm with Aspergillus flavus [2] and 10 mm in the experiment on Candida albicans [4]. The zone of inhibition at 1000 ppm is 10 mm with Aspergillus flavus [5] and > 16 mm in the experiment on Candida albicans [8]. Besides, the minimal inhibitory concentration (MIC) against Candida albicans [6] was 300 µg/mL (≈ 1070 µM); in the experiment on Aspergillus flavus [9] it was 500 µg/mL (≈ 1790 µM). Also, the MFC entry with Aspergillus flavus [7] and in the experiment with Candida albicans [10] was “inactive” in each case. Also, the zone of inhibition at 300 ppm in the experiment on Candida albicans [12] was < 10 mm.
`Sc1nnc2sc3ccccc3n12`: the “diameter of the inhibition zone (DIZ)” value in the experiment on Aspergillus flavus [1] is “inactive”. Besides, the zone of inhibition at 500 ppm is 10 mm with Aspergillus flavus [2] and > 16 mm in the experiment with Candida albicans [4]. For the same compound, the values for the zone of inhibition at 300 ppm in the experiment with Aspergillus flavus [3] and in the experiment with Candida albicans [12] were < 10 mm and 10 mm, respectively. The zone of inhibition at 1000 ppm in the experiment with Aspergillus flavus [5] and in the experiment with Candida albicans [8] was > 16 mm each time. Moreover, the results for the MIC in the experiment on Candida albicans [6] and in the experiment on Aspergillus flavus [9] were 100 µg/mL (≈ 482 µM) and 300 µg/mL (≈ 1450 µM), respectively. Moreover, the MFC with Aspergillus flavus [7] and in the experiment with Candida albicans [10] was 500 µg/mL (≈ 2410 µM) in each case. In addition, in the experiment with Candida albicans [11], the zone of inhibition at 100 ppm was < 10 mm.
